Autophagy HCS = modulators of autophagy; 0.98% of 190,000 active; MEF GFP-LC3 puncta imaging; test concentration mostly 10 µM; AID 463193; calls only at 10 µM (by protocol);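 active = percentage of spot-positive cells more than 3 SD above its plate mean, without a fluorescence outlier flag or 80% toxicity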
Lmaj promast = reduces viability of Leishmania major promastigotes | inhibition, % at 10 µM | 9% of 200,000 active | resazurin fluorescence viability; in the data active = inhibition above about 50%;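 note: promastigotes grown with compound for 44 hours at 28 °C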
MT stabilizer = microtubule stabilizers in HeLa cells | HeLa tubulin immunostaining HCS, 24 h; share of cells brighter than vehicle mean+2SD | % tubulin-high responders, % at 10 µM | 0.83% of 200,000 active;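 active = plate Z-score above 3 for both tubulin-high and condensed-nucleus cell shares, with cell loss under 80%, at 10 µM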;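 note: anti alpha tubulin signal scored within the nucleus-defined area of each cell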
bCat nuc transl = beta-catenin nuclear translocation modulation. HeLa beta-catenin nuclear translocation, immunofluorescence imaging. nuclear translocation activity, % at 5 µM. 0.3% of 190,000 active;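 active = nuclear translocation activity above 50% at 5 µM, with a well cell count of 50 or more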;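 note: per-cell ratio of nuclear to cytoplasmic median beta-catenin stain intensity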
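Test system: HeLa cells, endogenous beta-catenin; Compound: single 5 µM dose plus 0.02–20 µM confirmation series; Times: compound exposure 24 h at 37°C; Signal: fluorescence imaging of beta-catenin antibody stain plus DAPI; Read-out: % activation, nuclear-to-cytoplasmic median beta-catenin signal ratio per cell.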
Dynein transport = blocks dynein driven cargo transport along microtubules; 3617.4 mouse cells, GR-EGFP nuclear translocation imaging; test concentration mostly 20 µM; stimulated with dexamethasone, 1 µM; stronger effect = lower value; z-score, hits read low; 0.47% of 220,000 active; AID 1381;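 active = plate z-score of nuclear minus cytoplasmic receptor signal below a set negative limit, without overly bright fluorescence or cell loss, cut at about -3.5 in these data, passing the limit was not always enough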;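 note: z-score of nuclear minus cytoplasmic ring GR-EGFP intensity difference per well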
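Buffer or medium – tet-free medium with charcoal-stripped serum · Signal – automated 10x imaging of fixed Hoechst-stained cells · Also added – dexamethasone agonist, 1.0 µM final, for 30 min · Incubation – induction 48 h, compound 1 h, agonist 30 min · Read-out – GR-EGFP nuclear translocation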
CHOP inh = blocks CHOP induction under ER stress; CHO-K1 CHOP-promoter luciferase, tunicamycin-induced, 15-18 h; inhibition, % at 10 µM; 3.8% of 220,000 active;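 active = compounds that reduced the stress-induced luciferase reporter signal by more than about 70% of percent inhibition, limit read from the data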
Each line names hits and unclear results; the compound was inactive in the other large screens. The list is not random: actives were taken first. Their share in the collection is about 12%.

O=C1c2ccccc2C(=O)N1CCCON1C(=O)c2ccccc2C1=O	Lmaj promast 50.3
COC(=O)[C@H](CCSC)NC(=O)Nc1ccc(S(N)(=O)=O)cc1	none (no result: Autophagy HCS, Lmaj promast, MT stabilizer)
C=CCc1ccc(OCC(O)CN2CCN(Cc3ccc(Cl)cc3)CC2)c(OC)c1 (stereo not given)	Lmaj promast 93
Cc1cc(N/C=C\c2nnnn2-c2ccccc2)no1	none (no result: bCat nuc transl)
COc1cc(C(=O)NCCOc2cccc(C)c2)c(Br)c(OC)c1OC	none
Cn1c(N)c(C(=O)COC(=O)c2ccc(Cl)c(S(=O)(=O)N3CCCC3)c2)c(=O)n(C)c1=O	none (no result: Autophagy HCS, Lmaj promast, MT stabilizer)
COc1ccc(-c2cc(C(=O)Nc3c(C)n(C)n(-c4ccccc4)c3=O)no2)cc1OC	none (no result: bCat nuc transl)
OC(COc1ccc2ccccc2c1Br)Cn1ccnc1 (stereo not given)	Lmaj promast 98
CC(C)c1ccccc1NC(=O)COC(=O)c1cc(=O)[nH]c(=O)[nH]1	none
Cc1ccccc1NC(=S)N(CCc1c(C)[nH]c2ccc(F)cc12)Cc1cccnc1	Lmaj promast 100
Cc1ccc(C)c(NC(=S)N(C2CCCCC2)C(C)c2cccnc2)c1 (stereo not given)	none (no result: Autophagy HCS, Lmaj promast, MT stabilizer)
CC1CCCC(C)N1CC(O)COCC1COc2ccccc2O1 (stereo not given)	Lmaj promast 52.2 (no result: bCat nuc transl)
Cc1ccc(SC(=O)COc2ccccc2C)cc1	CHOP inh 75 (no result: bCat nuc transl)
Cc1cc2ncn(C(=O)c3c(-c4ccccc4)noc3C)c2cc1C	CHOP inh 72.5 (no result: bCat nuc transl)
Cc1ccc(C(C(=O)NC(C)(C)C)N(CC2CCCO2)C(=O)Cn2nnc(-c3ccc(C)o3)n2)cc1 (stereo not given)	Lmaj promast 53.9
CCC(c1nnnn1CCc1ccccc1)N1CCN(c2ccc(OC)cc2)CC1 (stereo not given)	Lmaj promast 96
CCCC(=O)NCCc1c2n(c3ccc(OC)cc13)Cc1ccccc1-2	none (no result: Autophagy HCS, Lmaj promast, MT stabilizer, bCat nuc transl, Dynein transport)
N#CC1=C(N)NC(SCc2ccccc2)=C(C#N)C12CCCCC2	Lmaj promast 99, MT stabilizer 30, bCat nuc transl 58
COc1ccc(N2CCN(c3cc(C)c4ccc(C)cc4n3)CC2)cc1	none
O=C(NCc1ccc(C(F)(F)F)cc1)C1CC(c2c(Cl)cccc2Cl)=NO1 (stereo not given)	none
Cc1sc2ncnc(OCC(=O)N3CC(=O)Nc4ccccc43)c2c1C	none
COc1cc(C(c2c(C)[nH][nH]c2=O)c2c(C)[nH][nH]c2=O)ccc1OC(C)C	none
Nc1cc(=O)[nH]c(SCc2ccc(Cl)cc2)n1	Lmaj promast 69
Cc1cccc(C)c1NC(=S)NC(=O)CCc1ccccc1	Lmaj promast 93
Cc1ccc(CNC(=O)c2ccc(-n3cccc3)cc2)cc1	none
CN(C)C(=O)c1ccc(-n2cccn2)nc1	none
O=C(Nc1nnc(-c2ccco2)o1)c1ccc2ccccc2c1	Lmaj promast 68.9
COc1ccc(N=C2SC(C(=O)N3CCN(c4ccc([N+](=O)[O-])cc4)CC3)CC(=O)N2C)cc1 (stereo not given)	Lmaj promast 51.8
CC(NC(=S)NCCc1ccccc1)C(c1cccs1)N1CCN(Cc2ccccc2)CC1 (stereo not given)	Lmaj promast 97
Cn1cc(/C=C(\C#N)C(=O)Nc2ncc(Cc3cccc(Cl)c3)s2)c2ccccc21	Lmaj promast 91
COc1ccccc1-c1ccc(SCc2ccc([N+](=O)[O-])cc2)nn1	none
COc1cccc(OCC(O)CN2CCN(c3ccccc3)CC2)c1 (stereo not given)	none (no result: Autophagy HCS, Lmaj promast, MT stabilizer)
Cc1c([N+](=O)[O-])cc(C(=O)Oc2cccc(C(=S)N3CCOCC3)c2)cc1[N+](=O)[O-]	none
COCC(=O)Nc1ncc(S(=O)(=O)c2ccc([N+](=O)[O-])cc2)s1	none
CCOC(=O)c1sc2ccc(S(=O)(=O)N3CC(C)CC(C)C3)cc2c1N (stereo not given)	none
Cc1cc(C)nc(SCc2nnc(SCC(=O)Nc3ccc(Cl)c(C(F)(F)F)c3)o2)n1	CHOP inh 75
CC(Oc1ccc(Cl)cc1Cl)c1nc(-c2ccc(NC(=O)c3ccncc3)cc2)no1 (stereo not given)	none
Nc1cc(=O)[nH]c(SCC(=O)N2N=C(c3ccc4ccccc4c3)CC2c2ccccc2)n1 (stereo not given)	CHOP inh 86 (no result: Autophagy HCS, Lmaj promast, MT stabilizer)
CCCCNC(=O)N1CCN(C/C=C/c2ccccc2)CC1	Lmaj promast 53
COc1ccc(C(=O)/C=C/Nc2ccc([N+](=O)[O-])cc2)cc1	none
COc1cccc(/C=N/NC(=O)c2[nH]c(C)c(C(=O)N/N=C/c3cccc(OC)c3O)c2C)c1O	Lmaj promast 91

Screening data: PubChem BioAssay, several laboratories
